Among the data in the RNAGym collection of RNA variant scans (doi:10.1126/science.aae0568) are yeast fitness values, retold here.

First the molecules themselves.
B1: tRNA (parent)
chain: GUUCCGUUGGCGUAAUGGUAACGCGUCUCCCUCCUAAGGAGAAGACUGCGGGUUCGAGUCCCGUACGGAACG

Variants at the floor of the assay were thinned out.

In the data set the parent is B1. Briefly: yeast fitness relative to wild type (ratio to wild type); higher = fitter; tRNA-Arg(CCU), competitive growth, 37 C, YPD. In a few lines:
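A pool of Saccharomyces cerevisiae strains, each with a tRNA-Arg(CCU) gene variant at the native genomic locus, was competed in YPD at 37°C for 24 hours across six parallel replicates. The variants had been chemically synthesised at a 3% per-site mutation rate over 69 sites, and gene amplicons before and after competition were read by 100-nucleotide paired-end sequencing. Darwinian fitness relative to wild type rested on changes in genotype frequencies. Genotypes required ≥ 100 starting reads, and estimates < 0.5 were set to 0.5.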
As to C11A U19A C29A U32A U54C C55G C60G A70U, the yeast fitness is at most 0.5. Regarding C11G C30U A37C A70U, the yeast fitness was at most 0.5. As for G10C U47A G48A, the yeast fitness turned out to be 0.568. As for C11A G52C C66U A69C, the yeast fitness is at most 0.5. In the case of C11A C46U A70G, the yeast fitness worked out at 0.56.

As for C11G C34U A42C C66A, the yeast fitness was at most 0.5.

For C11G C60G A65C, the yeast fitness was at most 0.5.

Consider C11A C27U G44C, for which the yeast fitness amounted to 0.572. Next, G10C U47G C55U A70G: at most 0.5; G10C U26C A45G A65C: 0.635. Turning to C11A C30U A42C, the yeast fitness is at most 0.5. C11G U13C G58C A69U: the yeast fitness was at most 0.5.

Consider C11G A37U C46U G63U, for which the yeast fitness is at most 0.5. Regarding C11G C46U C49A C55U A69U, the yeast fitness was 0.536. In the case of C11G G41C, the yeast fitness turned out to be 0.662. As to C11A G51A C66G, the yeast fitness is at most 0.5. Next, C11A A21C C31A C55U G68C: at most 0.5; C11G G12C A20G A43G A45C A69U: at most 0.5. With C11A G50A, the yeast fitness was determined as 0.651. C11A U13A C31G C55U: the yeast fitness is at most 0.5. C11A A42C G51A A69C: the yeast fitness is at most 0.5. Regarding C11A C29U A43C A65U, the yeast fitness was at most 0.5. The result for C11A U16A C29G A42C G51A reads at most 0.5; that for C11A U35A C61U C62U C66A, at most 0.5; that for C11A U59A G67C A69C, at most 0.5. The result for G10C U19A C66U reads at most 0.5. For the variant C11G G18A G23A C60G, the yeast fitness is at most 0.5. C11G G12C: the yeast fitness stood at 0.7.

Regarding C11G C24A U28G A36G G63A, the yeast fitness was at most 0.5. With C11A C31G A42U G67A, the yeast fitness was at most 0.5. Next, C11A G18A: 0.58; G10C C55U U59A: at most 0.5; G10C G25C U26C: 0.526. As to C11G C55G A57C, the yeast fitness was at most 0.5. Regarding C11G A21U U26C U47C G68C, the yeast fitness is at most 0.5. Consider G10C U26A C27U A42G A70G, for which the yeast fitness is at most 0.5. Next, C11A C30U A45C: at most 0.5; C11G U16A C29U: at most 0.5.

C11A A42C: the yeast fitness was 0.606. For C11G A15C C46G U59A, the yeast fitness was at most 0.5. Next, C11G G25A A45C: at most 0.5; C11A C24U C60A: at most 0.5; C11G C66A A69U: at most 0.5. Take C11G G38C C55U C61G: the yeast fitness was at most 0.5.

For the variant C11A G18A G58A U64C, the yeast fitness is at most 0.5. For the variant C11A C46U U64C, the yeast fitness was at most 0.5. Take C11G A42U A65G C66G G68A: the yeast fitness is at most 0.5.

Take C11G A20C C49A U54G: the yeast fitness was at most 0.5. C11A U47A A70C: the yeast fitness is at most 0.5. On to C11G G12A A42U C61A A65U, for which the yeast fitness came out at 0.528. Regarding C11G C31U, the yeast fitness worked out at 0.632.

Take C11G A15C C24G C46A: the yeast fitness came to 0.546.

In the case of C11G G17C C34A A43C G56C, the yeast fitness is at most 0.5. In the case of C11G C30A, the yeast fitness turned out to be 0.588. In the case of G10C U35G A43C U47C C55U A69C, the yeast fitness was found to be 0.574. Consider C11G C22U U53C G68C, for which the yeast fitness was 0.521. Consider C11G G58A A70G, for which the yeast fitness amounted to 0.659.

Turning to C11G C34U C55G, the yeast fitness came out at 0.689.

C11G C24G C49U: the yeast fitness was at most 0.5. In the case of C11G A15U G58U C66A A70C, the yeast fitness is at most 0.5. Consider G10C G58C G67A, for which the yeast fitness was at most 0.5. For C11A C30G C31U U32C G52A U59C, the yeast fitness was at most 0.5. Consider C11A C34A U47A C61G, for which the yeast fitness was at most 0.5. For the variant C11G G12A G41C C66A G67C, the yeast fitness was 0.596. For C11A A36G A43U, the yeast fitness was at most 0.5.

As for C11G C61U G68A, the yeast fitness was at most 0.5. As for C11A C33U C49U C60G, the yeast fitness is at most 0.5. For the variant G10C U16G A43C G51C, the yeast fitness was at most 0.5. Next, C11G A21C G56A: at most 0.5. In the case of C11A A20G C22G C49G G68C A69C, the yeast fitness is at most 0.5. Take C11G A42U C66G G67U: the yeast fitness is at most 0.5.

Regarding C11A C22G, the yeast fitness was found to be 0.623. The result for C11A A14G A15G C22A G23A C33A G38C A70U reads at most 0.5. In the case of C11G C31U C33U, the yeast fitness worked out at 0.509.

Consider C11A C24G C49U, for which the yeast fitness is 0.588.

Turning to C11A A14U C27U, the yeast fitness is at most 0.5. Next, C11A G23A G63C: 0.551; G10C G44U: 0.587. Consider C11A A14G C24U G41C A42G C55G, for which the yeast fitness was at most 0.5. G10U C31U: the yeast fitness came to 0.78.

For the variant C11G U13G A21G G63A, the yeast fitness was at most 0.5. Next, C11A G12A G25A: 0.604; C11G G25A G56A C60A C62U G68C: at most 0.5.

Turning to C11A A15C U26A C29U C33A G38C C55A C60U, the yeast fitness is at most 0.5. Take C11A C61G: the yeast fitness was at most 0.5. Regarding C11G G12A C27U A43G, the yeast fitness was at most 0.5. The result for C11A C49U C61U reads at most 0.5; that for C11A C33A A40G A43G, at most 0.5; that for G10C G18C A45C, at most 0.5.

Take C11A C27U C33U U35C: the yeast fitness is 0.634.

Regarding C11G G39C, the yeast fitness came to 0.6. Next, C11G G50U C62G: at most 0.5. In the case of C11G A15C G38C C49G, the yeast fitness is at most 0.5. As to C11G G12A C22U G44A, the yeast fitness is at most 0.5. The result for C11G G48A C49G reads 0.587; that for C11A C24G U47G G68C, at most 0.5. The result for C11A G18C A45C A57C G68C reads at most 0.5; that for C11G A37U, at most 0.5. As to C11A C22G C29G C62U, the yeast fitness amounted to 0.57. As for C11A A45G, the yeast fitness is 0.603. Turning to C11G G41A U53C, the yeast fitness is at most 0.5. Consider G10C G23C A65C, for which the yeast fitness is at most 0.5. Regarding C11G A14U A43U G48A, the yeast fitness was at most 0.5. As for G10C G51C A65U, the yeast fitness is at most 0.5. As to C11A G38U C66A, the yeast fitness was at most 0.5. With C11G U16C C22U G68U, the yeast fitness was at most 0.5. The result for C11A A42C C62A reads at most 0.5; that for G10C U26A U59C C66U, at most 0.5; that for C11G C24G C60A G68A, at most 0.5. For the variant C11G A21U G68C, the yeast fitness is at most 0.5. C11G C29U A36C A42G C46G: the yeast fitness is at most 0.5. In the case of C11G A14U U59G, the yeast fitness is at most 0.5.

As to C11G C30U C31G C33G A37U U64A, the yeast fitness is at most 0.5. Take C11G U28C U54C G58A: the yeast fitness was determined as 0.53.

Turning to C11A A70U, the yeast fitness is 0.581.

As to G10C G50A, the yeast fitness is 0.76. Regarding C11G G12A C24A C30G G44C C61G, the yeast fitness is at most 0.5.

Turning to C11G C24U C49U, the yeast fitness is at most 0.5.

C11A A20G C46U G50C C60A: the yeast fitness was at most 0.5.

Consider C11G C30A G44C G52C U64G, for which the yeast fitness was at most 0.5. G10C G41A C62U: the yeast fitness was at most 0.5.

Take C11G G41C C55U G58A: the yeast fitness is at most 0.5. In the case of C11G A15C G48C C55G G67C A70U, the yeast fitness was at most 0.5. Consider C11G U13G, for which the yeast fitness came out at 0.599. For the variant C11G U13A, the yeast fitness is 1.03. The result for C11G A15U C31A A70C reads at most 0.5.

As to C11G C29A A40U G52A, the yeast fitness is at most 0.5.

On to C11A A20U C22U, for which the yeast fitness was determined as 0.552.

In the case of C11G A20U A45C, the yeast fitness was at most 0.5.

Consider G10C U32C C33A, for which the yeast fitness is at most 0.5. Regarding C11G C31U G41C, the yeast fitness was at most 0.5. Turning to C11A A15G C22G C61U, the yeast fitness is at most 0.5. Turning to C11G A21G C31G, the yeast fitness is at most 0.5.

Take C11A C27G U35A A43U U54C A65G: the yeast fitness came out at 0.659.

With C11A C27A C55U, the yeast fitness is at most 0.5. Consider C11G G17A A37U A70G, for which the yeast fitness is at most 0.5.

In the case of C11G C29G G38A G44A C46U C62A, the yeast fitness was at most 0.5. For G10C U13A C31A C62U, the yeast fitness is at most 0.5. Consider C11A U53A, for which the yeast fitness was 0.59. The result for C11A U53C reads 0.556. The result for C11A A37C C49G C55G reads at most 0.5; that for G10C U19A C31G A42G, 0.627; that for C11G C49A G67C, at most 0.5. Turning to C11G C24U U35A, the yeast fitness amounted to 0.622. Turning to C11A U32C C49U, the yeast fitness was 0.606. The result for C11A U19G A36G C49A G68C reads at most 0.5; that for C11A G25C C29U, at most 0.5; that for C11G C24G C27A U28C C66U, at most 0.5. The result for C11A G17C U47A G68C reads at most 0.5; that for C11G C30U A37C C46U, 0.664; that for C11G A20G A43U U47A A65U G67C, at most 0.5. The result for C11A G44C G56A C66U reads 0.552.

As to C11A A15C C24G U59A, the yeast fitness is at most 0.5. Turning to C11G G12A C60U A70G, the yeast fitness is at most 0.5. Consider C11A A21U C66U, for which the yeast fitness is at most 0.5.

For C11G C27U C33U A65C G67A, the yeast fitness is at most 0.5.

For C11G A14U U19A G25A C34U C60U G68A, the yeast fitness is 0.517. As to C11G C29U C34U G68C, the yeast fitness was at most 0.5.

As for C11G C29G C33U C46A C49G, the yeast fitness was found to be 0.564.

On to C11A C27G C61G G68A, for which the yeast fitness is at most 0.5. On to G10C U32C A42C A65C C66G, for which the yeast fitness stood at 0.614. With C11A A43G G50C G56C A65G, the yeast fitness was at most 0.5.

Regarding G10C G12A A36G C46A U47A, the yeast fitness was at most 0.5. On to C11G C66U, for which the yeast fitness was found to be 0.615. The result for C11G C66A reads at most 0.5. As to C11A C27G C61G, the yeast fitness amounted to 0.52. For C11G A21G A57G, the yeast fitness is at most 0.5.
